Test results taken from ChEMBL document CHEMBL1137448, “Structure-activity studies on diphenylpyrazine derivatives: a novel class of prostacyclin receptor agonists” (Bioorg Med Chem, 2007).
Each block holds one compound with its values, some of them ahead of it.

Tests used:
Plasma = assay: Inhibition of ADP-induced platelet aggregation in human platelet rich plasma
[1] = Cmax in Beagle dog at 3 mg/kg, po; format: ADME, organism-based, Canis lupus familiaris; parameters: dose 3 mg/kg, route oral; settings: in vivo
Method in brief: (§1)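 Animals were acclimatized (rats >1 week, dogs and monkeys >3 weeks) at 21–25 °C and 45–65% humidity, and were not fasted. Dosing was iv or oral to groups of three. Venous blood was sampled predose and at 5, 15 and 30 min and 1–24 h into heparin. Plasma was spun at 3000 rpm for 15 min at 4 °C and analysed by LC-MS (APCI/ESI positive, SIM/SRM). Values are mean ± SD, n=3.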

[2] = Tmax in Beagle dog at 3 mg/kg, po; format: ADME, organism-based, Canis lupus familiaris; parameters: dose 3 mg/kg, route oral; settings: in vivo
Method in brief: as §1

[3] = Half life in Beagle dog at 3 mg/kg, po; format: ADME, organism-based, Canis lupus familiaris; parameters: dose 3 mg/kg, route oral; settings: in vivo
Method in brief: as §1

[4] = AUC in Sprague-Dawley rat at 3 mg/kg, iv; format: ADME, organism-based; parameters: dose 3 mg/kg, route intravenous; settings: plasma
Method in brief: (§2)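 Compound given iv or po to non-fasted groups of three animals (acclimatized ≥1 week rats, ≥3 weeks dogs; fed standard diets, 21–25 °C). Venous blood at predose, 5, 15, 30 min, 1, 2, 4, 6, 8, 10, 24 h into heparinized tubes; plasma by centrifugation (3000 rpm, 15 min, 4 °C); drug measured by LC-MS (APCI or ESI positive, SIM/SRM). Values mean ± SD, n = 3.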

[5] = Half life in cynomolgus monkey at 1 mg/kg, po; format: ADME, organism-based, Macaca fascicularis; parameters: dose 1 mg/kg, route oral; settings: in vivo
Method in brief: (§3)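 Compound given iv or orally to non-fasted animals, groups of three; dogs and monkeys acclimatised over 3 weeks at 21–25 °C, 45–65% humidity. Venous blood drawn into heparinised tubes before dosing and at 5, 15, 30 min and 1, 2, 4, 6, 8, 10, 24 h; plasma by centrifugation (3000 rpm, 15 min, 4 °C), drug quantified by HPLC-MS in SIM or SRM mode; mean ± SD, n = 3.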

[6] = Half life in Beagle dog at 1 mg/kg, iv; format: ADME, organism-based, Canis lupus familiaris; parameters: dose 1 mg/kg, route intravenous; settings: in vivo
Method in brief: as §3

[7] = Half life in Sprague-Dawley rat at 3 mg/kg, iv; format: ADME, organism-based; parameters: dose 3 mg/kg, route intravenous; settings: in vivo
Method in brief: as §1

[8] = AUC in Sprague-Dawley rat at 10 mg/kg, po; format: ADME, organism-based; parameters: dose 10 mg/kg, route oral; settings: plasma
Method in brief: as §2

[9] = Cmax in Sprague-Dawley rat at 10 mg/kg, po; format: ADME, organism-based; parameters: dose 10 mg/kg, route oral; settings: in vivo
Method in brief: as §1

[10] = Oral bioavailability in Beagle dog at 3 mg/kg; format: ADME, organism-based, Canis lupus familiaris; settings: in vivo
Method in brief: as §1

[11] = Oral bioavailability in Sprague-Dawley rat at 10 mg/kg; format: ADME, organism-based; settings: in vivo
Method in brief: as §1

[12] = Tmax in cynomolgus monkey at 1 mg/kg, po; format: ADME, organism-based, Macaca fascicularis; parameters: dose 1 mg/kg, route oral; settings: in vivo
Method in brief: as §3

[13] = Cmax in cynomolgus monkey at 1 mg/kg, po; format: ADME, organism-based, Macaca fascicularis; parameters: dose 1 mg/kg, route oral; settings: in vivo
Method in brief: as §3

[14] = AUC in Beagle dog at 3 mg/kg, po; format: ADME, organism-based, Canis lupus familiaris; parameters: dose 3 mg/kg, route oral; settings: plasma
Method in brief: as §2

[15] = AUC in cynomolgus monkey at 1 mg/kg, po; format: ADME, organism-based, Macaca fascicularis; parameters: dose 1 mg/kg, route oral; settings: plasma
Method in brief: as §1

[16] = Half life in Sprague-Dawley rat at 10 mg/kg, po; format: ADME, organism-based; parameters: dose 10 mg/kg, route oral; settings: in vivo
Method in brief: as §1

[17] = AUC in Beagle dog at 1 mg/kg, iv; format: ADME, organism-based, Canis lupus familiaris; parameters: dose 1 mg/kg, route intravenous; settings: plasma
Method in brief: as §2

[18] = Tmax in Sprague-Dawley rat at 10 mg/kg, po; format: ADME, organism-based; parameters: dose 10 mg/kg, route oral; settings: in vivo
Method in brief: as §1

IC50 (Plasma): 0.005 µM
Structure (SMILES): CC#CCC(C)[C@H](O)/C=C/[C@@H]1[C@H]2C/C(=C/CCCC(=O)O)C[C@H]2C[C@H]1O (stereo partly drawn) [ILOPROST]

IC50 (Plasma): 2 µM
Structure (SMILES): CN(CCc1cccc(OCC(=O)O)c1)c1cnc(-c2ccccc2)c(-c2ccccc2)n1

IC50 (Plasma): 0.017 µM
Structure (SMILES): CC#CCC(C)[C@H](O)/C=C/[C@@H]1[C@H]2c3cccc(CCCC(=O)O)c3O[C@H]2C[C@H]1O (stereo partly drawn) [BERAPROST SODIUM]

Cmax [1]: 14900 ng/mL | Tmax [2]: 0.8 h | half-life [3]: 6.2 h | IC50 (Plasma): 0.2 µM | AUC [4]: 5200 ng·h/mL | half-life [5]: 5.6 h | half-life [6]: 5.9 h | half-life [7]: 4.9 h | AUC [8]: 17700 ng·h/mL | Cmax [9]: 1900 ng/mL | bioavailability [10]: 80% | bioavailability [11]: 102% | Tmax [12]: 2.3 h | Cmax [13]: 110 ng/mL | AUC [14]: 176000 ng·h/mL | AUC [15]: 650 ng·h/mL | half-life [16]: 3.6 h | AUC [17]: 72500 ng·h/mL | Tmax [18]: 0.8 h
Structure (SMILES): CC(C)N(CCCCOCC(=O)O)c1cnc(-c2ccccc2)c(-c2ccccc2)n1

IC50 (Plasma): 6.4 µM
Structure (SMILES): CC(C)N(CCCCOCC(=O)NS(C)(=O)=O)c1cnc(-c2ccccc2)c(-c2ccccc2)n1 [SELEXIPAG]
